Our source for the IC50 values is ChEMBL document CHEMBL1134581, “Synthesis and in vitro antitumor activity of oligonucleotide-tethered and related platinum complexes” (J Med Chem, 2001).

For the first experiment, the system named is CCRF-CEM. The experiment can be described thus: Growth and colony formation inhibition of CEM leukemia cancer cell lines. In kind it is functional, cell-based, Homo sapiens. In short, it runs like this:
(§1)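 CEM and teniposide-resistant CEM/VM-1 leukemia cells in suspension, MEM with 10% FBS and 2 mM L-glutamine, 37 °C, 5% CO2. Exponentially growing cells seeded in triplicate at 3 × 10^5 cells/mL. Drugs dissolved in DMSO or PBS, serially diluted, 48 h exposure. Growth inhibition by Coulter counting. IC50 extrapolated from the concentration–% inhibition plot. Mean ± SD of three experiments.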
On to CISPLATIN, for which the IC50 was < 1 µM.

Consider “Dichloro diacetyl oxy-(amino ethylamino ethanol) platinum”, for which the IC50 was found to be 7 µM.

Substance “Tetrachlorodi(3-hydroxypropylamine)platinum(IV)” had an IC50 of 8 µM.

“Tetrachlorodi(4-hydroxybutylamine)platinum(IV)” gave an IC50 of 10 µM.

System in a further experiment: not listed separately
The experiment can be described thus: Growth and colony formation inhibition of SW626 ovarian cancer cell lines. In kind it is functional, cell-based, Homo sapiens. In short, it runs like this: (§2)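 Colony formation assay in A2780 (wt p53) and SW626 (mutant p53) monolayers, RPMI 1640 with 10% FBS and 2 mM L-glutamine, 37 °C, 5% CO2. 300–500 cells/well, attached 1 day, then serially diluted drug. Exposure 7 days for A2780, 10 days for SW626. Colonies fixed and stained with 0.1% crystal violet in methanol, then counted. IC50 extrapolated. Mean ± SD of three experiments.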
Regarding “3-(7a-Chloro-7-diisopropylamino-hexahydro-6-oxa-1,3a-diaza-platinum-7lambda*5*-phospha-inden-7-yloxy)-propionitrile”, the IC50 is > 200 µM.

As to CISPLATIN, the IC50 was determined as 0.5 µM.

As for “Dichloro diacetyl oxy-(amino ethylamino ethanol) platinum”, the IC50 worked out at 28 µM.

In the case of “Tetrachlorodi(3-hydroxypropylamine)platinum(IV)”, the IC50 amounted to 3 µM.

In turn, “Tetrachlorodi(4-hydroxybutylamine)platinum(IV)” showed an IC50 of 7 µM.

System in a further experiment: not listed separately
The experiment can be described thus: Growth and colony formation inhibition of VM-1 leukemia cancer cell lines. In kind it is functional, cell-based, Homo sapiens. The gist of the method: as §1
Take CISPLATIN: the IC50 is < 1 µM.

On to “Dichloro diacetyl oxy-(amino ethylamino ethanol) platinum”, for which the IC50 came out at 7 µM.

For “Tetrachlorodi(3-hydroxypropylamine)platinum(IV)”, the IC50 worked out at 5 µM. This IC50 and that of the substance before are within 1.5-fold of each other.

“Tetrachlorodi(4-hydroxybutylamine)platinum(IV)”: half-maximal inhibition (IC50) was put at 10 µM.

The subject of the next experiment is SK-OV-3. Kind of experiment: Growth and colony formation inhibition of SKOV-3 ovarian cancer cell lines. The class given is functional, cell-based, Homo sapiens. The gist of the method:
(§3)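 Colony formation in PA-1 (wt p53, 7 days of drug) and SKOV-3 (p53-null, 10 days of drug). Both in RPMI 1640 with 10% FBS and 2 mM L-glutamine, 300–500 cells/well, attached 1 day. Colonies stained with 0.1% crystal violet in methanol and counted. IC50 extrapolated; three experiments. Also an MTT assay: PA-1 1000 cells/well, 1 day attachment, 5 days of drug; SKOV-3 600 cells/well, 2 days attachment, 7 days of drug. MTT 5 h, DMSO, read at 570/630 nm; four experiments.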
Regarding “3-(7a-Chloro-7-diisopropylamino-hexahydro-6-oxa-1,3a-diaza-platinum-7lambda*5*-phospha-inden-7-yloxy)-propionitrile”, the IC50 is > 200 µM.

Turning to “Amminedichloro(2-hydroxyethylamine)platinum (II)”, the IC50 amounted to 13 µM.

Regarding “Amminedichloro(4-hydroxybutylamine)platinum (II)”, the IC50 is 6 µM.

Take “Amminetetrachloro(4-hydroxybutylamine)platinum(IV)”: 9 µM corresponded to half-maximal inhibition (IC50). This IC50 lies about 1.5-fold higher than the previous one.

“Amminetetrachloro(4-hydroxyethylamine)platinum(IV)”: the IC50 amounted to 10 µM.

As for CARBOPLATIN, the IC50 was 28.5 µM.

Substance CISPLATIN returned an IC50 of 0.5 µM.

For the substance “DICHLORO(AMMINO ETHYLAMMINO ETHANOL) PLATINUM(II) [listing 1 of 2 here]”, the IC50 came to 30 µM. Against the preceding substance, the IC50 is about 60-fold higher.

In the case of “DICHLORO(AMMINO ETHYLAMMINO ETHANOL) PLATINUM(II) [listing 2 of 2 here]”, the IC50 turned out to be 26 µM. This IC50 and that of the substance before are within 1.5-fold of each other.

With “Dichloro diacetyl oxy-(amino ethylamino ethanol) platinum”, the IC50 came out at 24 µM.

Substance “Dichlorodi(3-hydroxypropylamine)platinum (II)” had an IC50 of 20 µM.

Substance “Dichlorodi(4-hydroxybutylamine)platinum (II)” gave an IC50 of 23 µM.

“Dichlorodiacetyl oxy-(ammino acetoxy butylammino ethanol) platinum (II)” registered an IC50 of 22 µM.

“Dichlorodiacetyl oxy-(ammino acetoxy ethylammino ethanol) platinum (II)” had an IC50 of 10 µM.

“Tetrachlorodi(3-hydroxypropylamine)platinum(IV)”: half-maximal inhibition (IC50) required 10 µM.

As to “Tetrachlorodi(4-hydroxybutylamine)platinum(IV)”, the IC50 came to 4 µM.

In the next experiment the test system is A2780. Kind of experiment: Growth and colony formation inhibition of A2780 ovarian cancer cell lines. The class given is functional, cell-based, Homo sapiens. In short, it runs like this: as §2
With “3-(7a-Chloro-7-diisopropylamino-hexahydro-6-oxa-1,3a-diaza-platinum-7lambda*5*-phospha-inden-7-yloxy)-propionitrile”, the IC50 turned out to be 125 µM.

CISPLATIN gave an IC50 of 0.6 µM. This IC50 is about 210-fold lower than that of the substance before.

The substance “Dichloro diacetyl oxy-(amino ethylamino ethanol) platinum” had an IC50 of 2.8 µM.

The substance “Tetrachlorodi(3-hydroxypropylamine)platinum(IV)” registered an IC50 of 1.6 µM. Against the preceding substance, the IC50 is about 1.7-fold lower.

“Tetrachlorodi(4-hydroxybutylamine)platinum(IV)” registered a concentration for half-maximal inhibition (IC50) of 2.2 µM.

System in another experiment: not listed separately
The experiment can be described thus: Growth and colony formation inhibition of PA-1 ovarian cancer cell lines. The class given is functional, cell-based, Homo sapiens. In short, it runs like this: as §3
In the case of “3-(7a-Chloro-7-diisopropylamino-hexahydro-6-oxa-1,3a-diaza-platinum-7lambda*5*-phospha-inden-7-yloxy)-propionitrile”, the IC50 was 165 µM.

As for “Amminedichloro(2-hydroxyethylamine)platinum (II)”, the 50% inhibitory concentration (IC50) amounted to 0.7 µM.

In turn, “Amminedichloro(4-hydroxybutylamine)platinum (II)” registered an IC50 of 0.4 µM.

For “Amminetetrachloro(4-hydroxybutylamine)platinum(IV)”, the IC50 is 0.2 µM.

“Amminetetrachloro(4-hydroxyethylamine)platinum(IV)” registered an IC50 of 0.9 µM. This IC50 is about 4.5-fold higher than that of the substance before.

CARBOPLATIN: half-maximal inhibition (IC50) required 2.4 µM.

Consider CISPLATIN, for which the IC50 is 0.3 µM.

“DICHLORO(AMMINO ETHYLAMMINO ETHANOL) PLATINUM(II) [listing 1 of 2 here]” registered an IC50 of 2.9 µM.

Substance “DICHLORO(AMMINO ETHYLAMMINO ETHANOL) PLATINUM(II) [listing 2 of 2 here]” had an IC50 of 1.7 µM.

For the substance “Dichloro diacetyl oxy-(amino ethylamino ethanol) platinum”, the half-maximal inhibitory concentration (IC50) was 1.5 µM.

“Dichlorodi(3-hydroxypropylamine)platinum (II)” showed an IC50 of 1.2 µM. This IC50 and that of the substance before are within 1.5-fold of each other.

On to “Dichlorodi(4-hydroxybutylamine)platinum (II)”, for which the IC50 is 1.5 µM.

“Dichlorodiacetyl oxy-(ammino acetoxy butylammino ethanol) platinum (II)”: the IC50 amounted to 0.8 µM. This IC50 is about 1.9-fold lower than that of the substance before.

Substance “Dichlorodiacetyl oxy-(ammino acetoxy ethylammino ethanol) platinum (II)” had an IC50 of 2.8 µM.

“Tetrachlorodi(3-hydroxypropylamine)platinum(IV)”: the IC50 is 0.6 µM.

The substance “Tetrachlorodi(4-hydroxybutylamine)platinum(IV)” showed an IC50 of 1 µM. Compared with the last substance, the IC50 is about 1.7-fold higher.
